In paper PMC7366207 (Journal of Antimicrobial Chemotherapy, 2020):

Tests used:
[1] = oral dolutegravir 50 mg/day; same allele and activity definitions; cited from earlier work
[2] = tested on: cytochrome P450 3A4; conditions: cited from earlier work
[3] = Last oral lead-in cabotegravir trough; type: in vivo, human; conditions: for Low-versus-normal fold-change between mean cabotegravir trough concentrations: last oral trough on Day 1 (oral 30 mg); for Mean cabotegravir trough concentration: last oral trough on Day 1
Summary of the method: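 Human PK in LATTE-2 (4-weekly arm): daily oral 30 mg plus abacavir/lamivudine for 20 weeks. Day 1 trough taken 20–28 h after the last home oral dose. Plasma drug measured by validated LC-MS (LLOQ 25 ng/mL). Predicted UGT1A1 activity: normal with no *6/*28/*37 (*36 counted as wild type), reduced with one copy, low with two. Fold-change taken as the ratio of mean troughs.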

[4] = cited from earlier work
[5] = type: in vivo, human; conditions: oral 30 mg/day, steady state
[6] = tested on: uridine 5′-diphospho-glucuronosyltransferase (UGT); conditions: cited from earlier work
[7] = tested on: UGT1A9; conditions: cited from earlier work
[8] = type: in vivo, human; conditions: LATTE
Summary of the method: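 LATTE participants received oral drug 10, 30 or 60 mg once daily with two nucleoside analogues for 24 weeks, then with rilpivirine 25 mg daily to Week 72. Maximum on-treatment change from baseline in serum ALT and total bilirubin, regardless of dose, measured centrally as multiples of ULN. Linear regression on predicted UGT1A1/UGT1A9 activity, with covariates kept if P<0.05.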

[9] = tested on: UGT1A1; conditions: cited from earlier work
[10] = fast versus normal predicted UGT1A9 activity
[11] = low versus normal predicted UGT1A1 activity
[12] = oral 10, 30 and 60 mg, fast versus normal predicted UGT1A9 activity
[13] = oral 10, 30 and 60 mg, low versus normal predicted UGT1A1 activity

Structure (SMILES): C[C@@H]1CCO[C@H]2Cn3cc(C(=O)NCc4ccc(F)cc4F)c(=O)c(O)c3C(=O)N12 [dolutegravir]
- Increase in AUCtau associated with low UGT1A1 activity [1]: 46%
- Increase in Cmax associated with low UGT1A1 activity [1]: 32%
- Contribution of cytochrome P450 3A4 to metabolism [2]: ~30%

Structure (SMILES): C[C@H]1CO[C@@H]2Cn3cc(C(=O)NCc4ccc(F)cc4F)c(=O)c(O)c3C(=O)N12 [cabotegravir]
- Low-versus-normal fold-change between mean cabotegravir trough concentrations ([3]; 4 weekly group): 1.57 fold
- Mean cabotegravir trough concentration ([3]; 4 weekly group, low predicted UGT1A1 activity): 6.11 µg/mL
- Mean cabotegravir trough concentration ([3]; 4 weekly group, normal predicted UGT1A1 activity): 3.88 µg/mL
- Low-versus-normal fold-change between mean cabotegravir trough concentrations ([3]; 8 weekly arm): 1.19 fold
- Mean cabotegravir trough concentration ([3]; 8 weekly arm, low predicted UGT1A1 activity): 5.10 µg/mL
- Mean cabotegravir trough concentration ([3]; 8 weekly arm, normal predicted UGT1A1 activity): 4.28 µg/mL
- Aqueous solubility [4]: low aqueous solubility
- Association of predicted UGT1A9 activity with exposure measures [5]: not significantly associated
- Elevation in oral AUCtau associated with low predicted UGT1A1 activity [5]: 41%
- Elevation in oral Cmax associated with low predicted UGT1A1 activity [5]: 28%
- AUCtau, fold-change in exposure (fast versus normal) [5, 10]: 1.04 fold
- Cmax, fold-change in exposure (fast versus normal) [5, 10]: 1.03 fold
- Ctau, fold-change in exposure (fast versus normal) [5, 10]: 0.98 fold
- AUCtau, fold-change in exposure (low versus normal) [5, 11]: 1.41 fold
- Cmax, fold-change in exposure (low versus normal) [5, 11]: 1.28 fold
- Ctau, fold-change in exposure (low versus normal) [5, 11]: 1.50 fold
- Inhibition or induction of UGT [6]: not an inhibitor or inducer
- Metabolism by UGT1A9 [7]: minor contribution by UGT1A9
- ALT change from BL, fold-change (fast versus normal) [8, 12]: 1.68 fold
- Tbili change from BL, fold-change (fast versus normal) [8, 12]: 0.69 fold
- ALT maximum change from baseline, fold-change (low versus normal) [8, 13]: 0.68 fold
- Tbili maximum change from baseline, fold-change (low versus normal) [8, 13]: 2.45 fold
- Association of predicted UGT1A1 activity with maximum change in ALT ([8]; oral any dose): no significant association
- Participants with maximum on-treatment ALT elevation ≥3× ULN ([8]; among the 5 participants with Tbili increases of 1.5× ULN or greater): none
- Effect on UGT1A1 expression or activity [9]: does not functionally affect UGT1A1 expression or activity
- Metabolism by UGT1A1 [9]: primarily metabolized by UGT1A1
